Shown are actives, neighbours in structure and some others; about 4.7% of the full set was active somewhere.
aSyn 5UTR inh: MLPCN primary screen, SNCA 5' untranslated region; alpha-synuclein 5'UTR reporter, inhibitor activity; inhibition, % (tested at 7.5 µM); 300,000 tested, 0.82% active; in the data active means inhibition above about 60%;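 further: H4 neuroglioblastoma cells stably carrying SNCA 5'UTR luciferase fusion; 0% = DMSO wells and 100% = positive control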
IMP-1 inh: IMP-1 metallo-beta-lactamase inhibitors, primary screen, biochemical, epi-absorbance readout, Pseudomonas aeruginosa enzyme | metallo-beta-lactamase IMP-1 (Pseudomonas aeruginosa) | purified IMP-1, nitrocefin hydrolysis, epi-absorbance fluorescence | inhibition, % at 5.6 µM | 290,000 tested, 0.45% active;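 active means inhibition above the mean plus 3 SD of all compounds in the same screening run, cut at about 4.5% in these data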;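 further: 0% = IMP-1 with DMSO and 100% = DMSO wells lacking enzyme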
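System: purified IMP-1; amount: IMP-1 0.2 nM before substrate addition; compound: single dose, 5.6 µM; times: 25 °C, 15 min preincubation, 25 min reaction; signal: Epi-absorbance via hydrolysed-nitrocefin quenching of white-plate fluorescence, 480/530 nm, EDTA stop; benchmarks: DMSO with and without IMP-1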
Mdm2-MdmX inh: inhibitors of human Mdm2-MdmX association, primary screen, cell-based, luminescence, split luciferase, SaOS-2, uHTS. 330,000 tested, 3% active. Protein Mdm4 (Homo sapiens) + E3 ubiquitin-protein ligase Mdm2 (Homo sapiens), …. inhibition, % at 8 µM. SaOS-2 split-luciferase Mdm2/MdmX complementation;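 active means inhibition of at least 50% at 8 µM in the primary screen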
Target sequence (O15151 whole entry, looked up): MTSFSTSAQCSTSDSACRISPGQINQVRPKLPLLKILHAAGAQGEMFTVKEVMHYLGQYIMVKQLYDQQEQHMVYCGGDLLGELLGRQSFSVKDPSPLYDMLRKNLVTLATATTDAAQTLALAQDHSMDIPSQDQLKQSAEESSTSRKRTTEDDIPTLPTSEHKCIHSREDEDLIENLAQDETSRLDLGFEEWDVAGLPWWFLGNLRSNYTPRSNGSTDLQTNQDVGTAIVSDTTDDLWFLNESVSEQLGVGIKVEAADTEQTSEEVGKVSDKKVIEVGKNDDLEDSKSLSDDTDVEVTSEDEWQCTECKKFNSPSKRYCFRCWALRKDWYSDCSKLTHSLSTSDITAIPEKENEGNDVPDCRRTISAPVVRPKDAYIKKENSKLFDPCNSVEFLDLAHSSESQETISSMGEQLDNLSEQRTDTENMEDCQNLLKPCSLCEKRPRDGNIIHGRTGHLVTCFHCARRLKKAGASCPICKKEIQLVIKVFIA
Target sequence (Q00987 whole entry, looked up): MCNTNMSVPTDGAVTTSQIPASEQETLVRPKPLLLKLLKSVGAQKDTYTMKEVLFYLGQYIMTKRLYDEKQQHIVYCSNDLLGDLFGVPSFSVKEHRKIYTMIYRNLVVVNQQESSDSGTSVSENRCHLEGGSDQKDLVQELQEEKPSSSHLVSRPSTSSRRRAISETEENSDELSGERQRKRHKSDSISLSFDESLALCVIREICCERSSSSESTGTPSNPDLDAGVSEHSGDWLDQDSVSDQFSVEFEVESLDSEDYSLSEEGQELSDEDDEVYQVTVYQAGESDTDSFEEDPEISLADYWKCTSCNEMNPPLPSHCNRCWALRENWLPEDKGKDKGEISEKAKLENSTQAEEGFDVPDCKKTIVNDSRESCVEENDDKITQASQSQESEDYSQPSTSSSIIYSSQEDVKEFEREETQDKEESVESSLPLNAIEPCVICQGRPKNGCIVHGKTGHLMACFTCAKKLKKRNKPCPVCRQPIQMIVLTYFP
Jurkat NFkB inh: inhibitors of induced NF-kB luciferase reporter, primary screen, TCR NF-kB activation inhibitor project, cell-based, luminescence, uHTS. 330,000 tested, 0.53% active. AID 435003, 2010. Jurkat, PMA/ionomycin-induced NF-kB luciferase reporter. inhibition, % at 4 µM; in the data active means inhibition above about 50%
697 NFkB inh: inhibitors of PMA/ionomycin-induced NF-kB reporter, 697 cells, primary screen, B-cell NF-kB inhibitor project, cell-based, luminescence, uHTS; 697 B-cell NF-kB luciferase reporter, 16 h; inhibition, % at 4 µM; 330,000 tested, 0.33% active; AID 435022, 2010; in the data active means inhibition above about 35%
VIM-2 inhibitor: VIM-2 metallo-beta-lactamase inhibitors, primary screen, biochemical, epi-absorbance readout, Pseudomonas aeruginosa enzyme; purified VIM-2, nitrocefin hydrolysis, epi-absorbance fluorescence; AID 1527, 2009; inhibition, % at 5.6 µM; 290,000 tested, 0.89% active;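 active means inhibition above the mean of all tested compounds plus 3 SD, cutoff set per screening run, cut at about 7.5% in these data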;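 further: red hydrolysis product quenches plate fluorescence so inhibitors raise well fluorescence; 0% = enzyme with DMSO and 100% = DMSO without enzyme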
Mdm2-MdmX conf: Mdm2-MdmX complex disruptors, retested hits, confirmation, luminescence, single concentration | shares compounds with Mdm2-MdmX inh | inhibition, % at 8 µM | Mdm2-MdmX binding, luminescent assay | 10,000 tested, 55% active; in the data active means inhibition above about 40%
Full FLuc ctr: full-length luciferase signal inhibition, confirmation, counter-screen for Mdm2/MdmX interaction inhibitor project, cell-based, single concentration, SaOS-2; SaOS-2 full-length luciferase counterscreen, luminescence; shares compounds with Mdm2-MdmX inh; inhibition, % at 8 µM; 6,200 tested, 77% active;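 active means mean inhibition at 8 µM reaching about 37%, which flags the compound as non-specific, limit read from the data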;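 further: p53-null SaOS-2 cells with luciferase driven by a doxycycline-inducible promoter; compound on cells about two nights before reading with doxycycline added after day one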
* hit, by the source's call; . = no result given.

SMILES	aSyn 5UTR inh	IMP-1 inh	Mdm2-MdmX inh	Jurkat NFkB inh	697 NFkB inh	VIM-2 inhibitor	Mdm2-MdmX conf	Full FLuc ctr
c1ccc2c(c1)NC(c1ccncc1)n1c-2nc2ccccc21 (configuration not stated)	-20	-4	-4	-28	-6	0	.	.
Cc1cccc(C(=O)Nc2ccccc2SCC(=O)Nc2ccc(C)c(Cl)c2)c1	-28	-5	29	-24	-26	-2	.	.
O=C(OCC(=O)N1CCN(S(=O)(=O)c2ccc(Cl)cc2)CC1)C1CC1	.	.	8	0	11	.	.	.
COc1cccc(NC(=O)c2cccc(OC)c2OC)c1	-168	-3	-63	-57	-78	0	.	.
COc1cccc(CNc2ncnc3cc(Cl)ccc23)c1	-12	-5	.	.	.	-5	.	.
CC(C)c1ccc(/C=N/NC(=O)CN(c2cccc(Cl)c2Cl)S(C)(=O)=O)cc1	33	-3	61*	-27	-17	-5	6	.
COc1ccc2c(c1)c(C(C)=O)c(C)n2-c1ccc(C(C)=O)cc1	9	-2	61*	15	-3	4	61*	40*
COc1ccc(C(=O)/C=C/N(C)C)cc1OC	.	0	25	-8	-32	-1	.	.
Cc1ccc2nc(-c3ccccc3)cn2c1	120*	-2	67*	46	-7	2	58*	32
Cc1sc2nc(CN3CCOCC3)[nH]c(=S)c2c1C	-31	-3	-7	-2	-19	-2	.	.
CN(C)S(=O)(=O)n1cc(/C=C(\NC(=O)c2ccccc2F)C(=O)NCCCn2ccnc2)c2ccccc21	-2	-3	13	-6	-8	-4	.	.
COc1ccc(-c2cccc([C@H]3[C@@H]4C=CC[C@@H](C)[C@@H]4C(=O)N3Cc3ccccc3)c2)cc1	.	.	18	.	23	.	.	.
C=CCOc1c(Cl)cc(CNc2ccc(N(C)C)cc2)cc1OC	-17	-2	60*	5	-11	1	54*	75*
C/C(=N\NC(=O)CNC(=O)C(c1ccccc1)c1ccccc1)c1ccc(C(C)(C)C)cc1	29	-1	55*	1	4	-4	14	.
N/C(Cc1cccc2ccccc12)=N\OC(=O)c1ccccc1F	9	-5	7	-3	-6	-1	.	.
CC(C)N(CC(=O)Nc1ccc(Cl)cc1C(F)(F)F)C(=O)CCl	-19	-2	63*	18	-21	0	11	.
Cc1ccc2nc(NC(=O)CC3Oc4ccccc4NC3=O)sc2c1 (configuration not stated)	-11	-1	-14	-16	1	-2	.	.
CCCCOc1cccc(OCC(=O)Nc2nc3ccccc3[nH]2)c1	14	-1	20	-11	19	-2	.	.
Cc1ccccc1CN1CCN(CC(=O)NC(C)c2ccccc2)CC1 (configuration not stated)	-19	1	-2	10	2	-2	.	.
COC(=O)N1C(=O)[C@@](c2ccc(OC)cc2)(C(C)C)N1C(=O)OC	12	-1	51*	14	-1	-3	28	.
Cc1ccc(C2CC(C(F)F)n3ncc(C(=O)Nc4c(C)nn(Cc5c(F)cccc5Cl)c4C)c3N2)cc1 (configuration not stated)	35	0	70*	3	8	-2	26	.
CCOc1ccc2c(c1)c(C(C)=O)c(C)n2-c1ccccc1	6	-1	20	8	-2	-3	.	.
O=C(N/N=C\c1c(O)ccc2ccccc12)c1ccc(O)cc1	75*	-2	68*	6	-8	-2	52*	32
CCN(CC(=O)NCc1ccc(Cl)cc1)C(=O)c1cc(OC)cc(OC)c1	-6	-1	-1	-3	5	0	.	.
O=C1NC[C@H](c2ccccc2)OC(=O)[C@H](Cc2ccc(F)cc2)C/C=C\C[C@H]1CC(=O)N(CCO)Cc1ccccc1	.	.	81*	11	25	.	63*	47*
SMILES	aSyn 5UTR inh	IMP-1 inh	Mdm2-MdmX inh	Jurkat NFkB inh	697 NFkB inh	VIM-2 inhibitor	Mdm2-MdmX conf	Full FLuc ctr
C=CCN1C=CC(=C/C=C(/C#N)C(=O)OCC)C=C1	-138	-1	-49	-120	-178	3	.	.
COc1ccc(/C=C/C(=O)OCC(=O)Nc2cc3oc4ccccc4c3cc2OC)cc1	24	0	82*	-60	-30	-1	-17	.
CCOC(=O)C1=C(C)NC(=O)NC1c1cccs1 (configuration not stated)	-8	-1	-4	-8	26	-2	.	.
COc1ccc(-c2ccc3ccccc3n2)cc1OC	-171	-1	-161	-132	-142	1	.	.
COc1ccc(CN(C)C(=O)CCCNC(=O)c2ccc(Cl)cc2)cc1	-12	-2	6	1	4	-1	.	.
Cc1cc(C(=O)NNC(=O)c2ccc(C)c([N+](=O)[O-])c2)c(C)o1	.	.	10	9	13	.	.	.
C/C(=N\NC(=O)c1ccc2c(c1)OCCO2)c1ccccc1	73*	-3	71*	6	-76	0	-13	.
S=C(Nc1ccc(Cl)c(Cl)c1)NC1CCN(Cc2ccccc2)CC1	32	1	97*	0	-22	0	52*	28
O=C(COc1ccccc1)Nc1cccc(-c2ccc(N3CCOCC3)nn2)c1	-61	.	-72	-86	-90	.	.	.
CCN(CC)c1ccc(/C=N/NC(=O)c2ccco2)c(O)c1	11	-3	59*	36	-182	-1	57*	55*
COc1ccc(-c2nc3ccccc3c(C(=O)Nc3ccc(S(=O)(=O)Nc4cc(C)on4)cc3)c2C)cc1	13	-2	76*	13	-21	-4	56*	53*
C=CC[C@@H](CC(=O)N[C@H](CO)Cc1ccccc1)C(=O)N[C@@H](COC(=O)[C@@H](CC=C)Cc1ccc(F)cc1)Cc1ccccc1	.	.	70*	4	-16	.	16	.
COc1ccc(NC(=O)Cn2nnc(C(=O)NCc3ccc(C)cc3)c2N)cc1Cl	32	-2	53*	-14	-1	-1	32	.
COC(=O)c1cc(=O)n(Cc2ccc3c(c2)OCO3)c(=Nc2ccc(F)cc2)s1	-12	-5	57*	0	22	-3	31	.
